Measured values as given in ChEMBL document CHEMBL1139824, “Optimization of a pyrazoloquinolinone class of Chk1 kinase inhibitors” (Bioorg Med Chem Lett, 2007).

Assays:
[1] = target: T1, Serine/threonine-protein kinase Chk1 (Homo sapiens, UniProt O14757); test: Inhibition of Chk1 by fluorescence assay
T1 sequence (O14757 whole entry): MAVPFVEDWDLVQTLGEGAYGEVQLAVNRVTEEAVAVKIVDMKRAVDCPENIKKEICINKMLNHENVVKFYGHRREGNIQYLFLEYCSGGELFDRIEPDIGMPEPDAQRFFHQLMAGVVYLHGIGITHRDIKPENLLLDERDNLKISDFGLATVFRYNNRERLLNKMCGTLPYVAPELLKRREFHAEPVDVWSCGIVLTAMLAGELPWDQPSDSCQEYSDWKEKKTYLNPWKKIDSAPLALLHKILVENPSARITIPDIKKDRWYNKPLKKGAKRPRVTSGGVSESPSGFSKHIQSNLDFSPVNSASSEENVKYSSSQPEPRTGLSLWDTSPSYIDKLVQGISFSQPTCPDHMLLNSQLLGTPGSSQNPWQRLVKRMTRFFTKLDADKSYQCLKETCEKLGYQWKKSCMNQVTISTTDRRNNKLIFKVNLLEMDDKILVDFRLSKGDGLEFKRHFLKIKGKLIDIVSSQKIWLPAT

NCI-H1299 = test: Inhibition of camptothecin-induced cell cycle arrest in NCI-H1299 cells after 8 hrs; assay type: functional, cell-based; settings: Homo sapiens, NCI-H1299, 8 h
How it was run: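 NCI-H1299 lung carcinoma cells held 16 h in camptothecin to arrest, then exposed to inhibitor a further 8 h. Escape into mitosis scored by mitosis-specific nucleolin phosphorylation, quantified with an antibody-coated bead-based assay.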

IC50 [1] [nM] | EC50 (NCI-H1299) [nM] | SMILES
1370 |  | Cc1[nH]nc2c1c(=O)[nH]c1ccccc12
230 |  | Cc1ccc2[nH]c(=O)c3c(C)[nH]nc3c2c1
40 | 2980 | Cc1[nH]nc2c1c(=O)[nH]c1ccc(Cl)cc12
7080 |  | CC(=O)Nc1ccc2[nH]c(=O)c3c(C)[nH]nc3c2c1
3.2 | 83 | Cc1[nH]nc2c1c(=O)n(C[C@@H](F)CN)c1cc(C3CCCCC3)c(C3CCCCC3)cc21
1490 |  | Cc1cccc2c1[nH]c(=O)c1c(C)[nH]nc12
1980 |  | Cc1[nH]nc2c1c(=O)[nH]c1cc(Cl)ccc12
10 | > 10000 | CCn1c(=O)c2c(C)[nH]nc2c2cc3c(cc21)CN(S(=O)(=O)CCN)CC3
850 |  | Cc1[nH]nc2c1c(OCCN)nc1ccc(Cl)cc12
60 |  | Cc1[nH]nc2c1c(NCCN)nc1ccc(Cl)cc12
220 |  | Cc1[nH]nc2c1c(NCCCN)nc1ccc(Cl)cc12
1.2 | 160 | Cc1[nH]nc2c1c(=O)n(CCCN)c1ccc(Cl)cc21
20 | 1010 | Cc1[nH]nc2c1c(=O)n(CCCCN)c1ccc(Cl)cc21
28900 |  | Cc1[nH]nc2c1c(=O)[nH]c1cccc(Cl)c12
29 | 710 | Cc1[nH]nc2c1c(=O)[nH]c1cc3ccccc3cc12
130 | 1210 | Cc1[nH]nc2c1c(=O)[nH]c1cc3c(cc12)CCCC3
12 | > 10000 | CCn1c(=O)c2c(C)[nH]nc2c2cc3c(cc21)CN(C(=O)NCCN)CC3
3.1 | 65 | Cc1[nH]nc2c1c(=O)n(C[C@H](F)CN)c1cc(C3CCCCC3)c(C3CCCCC3)cc21
58 |  | Cc1[nH]nc2c1c(=O)[nH]c1c(/C=C/CN)c(C3CCCCC3)c(C3CCCCC3)cc12
290 |  | Cc1[nH]nc2c1c(=O)[nH]c1c(CCCN)c(C3CCCCC3)c(C3CCCCC3)cc12
18 | > 10000 | CCn1c(=O)c2c(C)[nH]nc2c2cc3c(cc21)CN(C(=O)CN)CC3
36 | 980 | Cc1[nH]nc2c1c(=O)n(CCN)c1ccc(Cl)cc21
> 100000 |  | Cc1[nH]nc2c1c(=O)[nH]c1cccc(C)c12
64 | 10200 | Cc1[nH]nc2c1c(OCCCN)nc1ccc(Cl)cc12
